Assay outcomes from PubChem.
Apaf-1 inh: inhibitors of human Apaf-1 apoptosome, primary screen, biochemical, DEVD-Rh110 fluorescence, uHTS | Apoptotic protease-activating factor 1 (Homo sapiens), O14727 | reconstituted apoptosome caspase-3 activity | inhibition, % at 20 µM | 330,000 tested, 0.71% active | AID 489030, 2010; active = inhibition of at least 40% at 20 µM;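 also: plate controls were DMSO wells for no effect and DEVD-CHO caspase inhibitor wells for full effect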
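System: reconstituted apoptosome with Apaf-1, cytochrome c, caspase-9, procaspase-3, dATP; Signal: Rh110 fluorescence intensity; Schedule: 30 min compound preincubation, 50 min activation, room temperature; Reagent: cytochrome c trigger plus (Z-DEVD)2-Rh110 caspase-3 substrate.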
SENP6 block: SENP6 protease inhibitors, primary screen, biochemical, luminescence, uHTS. 330,000 tested, 1.8% active. Sentrin-specific protease 6 (Homo sapiens), Q9GZR1. inhibition, % at 10 µM. Recombinant SENP6 catalytic domain, aminoluciferin luminescence;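 active = inhibition above about 50% at the single tested dose, limit read from the data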;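 also: plate controls were DMSO wells with enzyme for no effect and DMSO wells lacking enzyme for full effect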
SENP8 block-1: human SENP8 protease inhibitors, primary screen, biochemical, fluorescence, Nedd8 protein substrate, uHTS | Sentrin-specific protease 8 (Homo sapiens), Q96LD8 | recombinant SENP8 | inhibition, % at 20 µM | 360,000 tested, 0.64% active | AID 602440, 2012; in the data active = inhibition mostly above about 40%, no sharp cut-off; inactive = mostly below about 27%
SENP7 inh: SENP7 protease inhibitors, primary screen, biochemical, luminescence, uHTS; recombinant SENP7, Z-RLRGG-aminoluciferin luminescence, 40 min; 330,000 tested, 1.5% active; inhibition, % at 5 µM; AID 434973, 2010;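 active = inhibition above about 50% at the single test dose, limit read from the data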;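 also: plate controls were DMSO with enzyme for no effect and no enzyme buffer wells for full effect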
Target sequence (Q9BQF6 706-1050 limits assumed): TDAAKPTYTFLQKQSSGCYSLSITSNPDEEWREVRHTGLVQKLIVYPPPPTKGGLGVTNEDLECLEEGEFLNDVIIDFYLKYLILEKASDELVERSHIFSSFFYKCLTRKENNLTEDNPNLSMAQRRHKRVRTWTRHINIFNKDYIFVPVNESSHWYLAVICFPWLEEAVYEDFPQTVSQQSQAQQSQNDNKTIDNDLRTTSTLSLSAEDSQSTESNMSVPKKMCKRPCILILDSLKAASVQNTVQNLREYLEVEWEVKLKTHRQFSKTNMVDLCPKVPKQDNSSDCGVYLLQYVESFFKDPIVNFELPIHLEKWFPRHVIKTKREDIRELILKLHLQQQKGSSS
SENP8 block-2: SENP8 protease inhibitors, primary screen, biochemical, luminescence. purified SENP8, Z-RLRGG-aminoluciferin cleavage. inhibition, % at 10 µM. 330,000 tested, 1.2% active. AID 2540, 2010; in the data active = inhibition above about 50%
SENP1 FRET inh: human SENP1 catalytic domain inhibitors, primary screen, biochemical, FRET, uHTS. recombinant SENP1 catalytic domain, CyPet-SUMO1-YPet FRET cleavage. inhibition, % at 10 µM. 360,000 tested, 0.21% active. Sentrin-specific protease 1 (Homo sapiens), Q9P0U3;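 active = inhibition at least 30% at 10 µM, raw YFP signal under a set limit, fluorescence ratio 0.5 to 1.5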;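 also: 0% = enzyme with DMSO and 100% = no enzyme wells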
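Test system: hSENP1 catalytic domain, recombinant; Amount: 20 pM final SENP1 enzyme; Medium: Tris pH 8 buffer plus EDTA, NaCl, BME, BSA, NP40, catalase; Schedule: 50 min enzyme reaction, room temperature, light-protected; Technique: FRET fluorescence in CFP and YFP emission channels; Controls: no-enzyme wells low, DMSO-plus-enzyme wells high control.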
Apaf-1 inh conf2: Apaf-1 inhibitors, single-dose retest, confirmation, biochemical, fluorescence, DEVD-Rh110, 20 µM | AID 504614, 2011 | reconstituted apoptosome, caspase-3 DEVD-Rh110 fluorescence | shares compounds with Apaf-1 inh | inhibition, % at 20 µM | 1,800 tested, 25% active;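 active = mean inhibition of at least 40% at 20 µM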;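 also: plate controls were DMSO wells for no effect and DEVD-CHO caspase inhibitor control wells for full effect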
Rh110 quench: Rh110 fluorescence interference by putative Apaf-1 inhibitors, confirmation, artefact control for Apaf-1 inhibitor project, biochemical, 20 µM | 1,800 tested, under 10 active | shares compounds with Apaf-1 inh | activation (fluorescence interference), % at 20 µM | AID 504615, 2011 | quenched caspase reaction;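 active = signal rise of 40% or more at 20 µM, treated as a fluorescence artifact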
The depositor's hits bear a star; . = no result given. Compounds with a hit are over-represented: about 2.9% of the library has one in this group of screens.

SMILES	Apaf-1 inh	SENP6 block	SENP8 block-1	SENP7 inh	SENP8 block-2	SENP1 FRET inh	Apaf-1 inh conf2	Rh110 quench
Cc1cc(Cl)c2oc(C(=O)N(C)CCc3cnn(C)c3)c(C)c2c1	7.1	5.0	13.2	6.7	-1.6	0.8	.	.
CN(CC(=O)NCCc1ccc(S(N)(=O)=O)cc1)CC(=O)Nc1cccc(F)c1	4.9	-6.9	12.8	5.0	-2.7	-1.8	.	.
CCCN(CC(=O)Nc1ccccc1OC)C(=O)Cc1ccc2c(c1)CCC2	3.9	5.3	-0.2	1.4	5.6	2.4	.	.
C[C@H](CO)N1C[C@H](C)[C@@H](CN(C)Cc2ccc(Cl)c(Cl)c2)Oc2c(NC(=O)Cc3ccccc3)cccc2C1=O	43.6*	-2.7	8.7	-6.7	-5.5	1.4	23.9	2.2
CCN1CCN(Cc2ccc(NC(=O)c3cc(NC(=O)c4cc(-c5ccc(OC)cc5)n[nH]4)cc(OC)c3)cc2C(F)(F)F)CC1	56.3*	-11.8	11.4	-0.3	-13.4	-0.8	18.3	5.3
CCC(C(=O)NCc1ccccc1)n1c(CSCCOc2ccccc2)nc2ccccc21 (stereo unspecified)	.	.	12.4	.	.	0.0	.	.
O=C1NC[C@@H](CCCCN2C[C@H](Cc3ccccc3)N(Cc3ccccc3)C(=O)C2=O)N(Cc2ccccc2)C1=O	.	.	13.5	.	.	3.0	.	.
Cc1cccc2cc(C(c3nnnn3Cc3ccc4c(c3)OCO4)N3CCCC3)c(=O)[nH]c12 (stereo unspecified)	5.2	1.8	-44.8	6.6	-6.5	-8.8	.	.
COC(=O)CCC(=O)OC1(C)C(=O)C=C2C=C(C3CC3)N(CCc3ccccn3)C=C2C1=O (stereo unspecified)	53.2*	9.6	-5.4	0.5	-9.4	-28.0	37.7	4.4
CC(=O)c1cccc(NC(=O)c2ccc(-n3cncn3)c3ccoc23)c1	.	.	13.9	.	.	1.4	.	.
COc1cc(N)c(Cc2nccc3cc(OC)c(OC)cc23)cc1OC	47.5*	14.2	25.6	12.3	5.2	-54.6	24.7	-0.1
CCSc1nnc(NC(=O)c2cccs2)s1	-1.0	-1.6	-40.7	2.4	-16.6	-1.1	.	.
COc1cc(/C=C2\C(=O)N(CCC#N)N=C2C)ccc1OCC(=O)Nc1ccccc1	93.5*	-6.7	12.0	2.0	-13.3	4.0	7.2	-2.3
Clc1ccccc1-c1nnc2sc(-c3ccc4c(c3)OCO4)nn12	-7.1	18.7	-294.3	8.4	1.6	1.5	.	.
CCOC(=O)N1CCC(NC(=O)CN2C(=O)CSc3ncccc32)CC1	62.8*	0.8	2.4	-14.4	2.0	-5.0	7.8	1.5
Cc1ccc(S(=O)(=O)N2CCN(C(=O)COC(=O)c3ccc([N+](=O)[O-])o3)CC2)c(C)c1	59.3*	10.7	37.2	15.3	13.3	2.1	21.7	7.9
CC1=NN(c2ccccc2)C(=O)/C1=C/N(C)C	-13.9	4.5	19.5	9.1	-4.4	2.5	.	.
Cc1nonc1OCCNc1ccc([N+](=O)[O-])cc1[N+](=O)[O-]	.	.	35.5	.	.	-22.8	.	.
CSc1ccccc1NC(=O)CN(C)C(=O)c1ccc(-n2cccn2)cc1	-4.1	2.0	-4.3	-1.6	-1.4	-9.5	.	.
Nc1[nH]c(C(=O)c2ccccc2)c(-c2ccccc2Br)c1C(=O)NCc1ccc(-c2ccccc2)cc1	.	.	-23.7	.	.	-8.4	.	.
